{
  "source": "paper PMC5836847",
  "about": "(Clinical Pharmacology and Therapeutics, 2017)",
  "key": {"[1]": {"assay": "Plasma pharmacokinetics of sildenafil and N-desmethyl-sildenafil", "format": "in vivo, human", "conditions": "for AUCinf, Intrasubject CV / AUClast, Intrasubject CV / Cmax, Intrasubject CV: fixed effect model, sacubitril/valsartan + sildenafil vs. sildenafil alone; for Tmax (median time to reach maximum concentration): single-dose oral administration of sildenafil; for AUC(0-t): AUClast", "outline": "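Male hypertensive patients received single oral sildenafil 50 mg alone (Day 1), then again on Day 8 with sacubitril/valsartan 400 mg q.d. at steady state. Plasma sildenafil and N-desmethyl-sildenafil were profiled after each dose. Outputs were AUCinf, AUClast, T1/2, Cmax and Tmax. Log-transformed parameters went into a fixed-effect model with subject and treatment as factors; combination was test, sildenafil alone reference. Output was back-transformed GMR with 90% CI.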"}, "[2]": {"conditions": "cited from earlier work"}, "[3]": {"assay": "Plasma pharmacokinetics of sacubitril/valsartan analytes at steady state", "format": "in vivo, human", "conditions": "for AUCtau,ss, Intrasubject CV / Cmax,ss, Intrasubject CV: fixed effect model; for AUC / Cmax: male, human, oral, Mean ± SD; for AUC / Cmax / Tmax (time of peak concentrations): plasma; for AUC: AUCtau,ss, Sacubitril/valsartan alone (400 mg q.d., steady state, Day 7); for Cmax: Cmax,ss; for Tmax (time of peak concentrations): oral administration of sacubitril/valsartan, steady state", "outline": "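Male hypertensive patients took oral sacubitril/valsartan 400 mg q.d. on Days 3–7, with predose samples on Days 3–6. Plasma sacubitril, sacubitrilat and valsartan were profiled at steady state on Day 7 and on Day 8 with single-dose sildenafil 50 mg. Outputs were AUCtau,ss, Cmax,ss and Tmax,ss. Log-transformed parameters went into a fixed-effect model with subject and treatment as factors; combination was test, monotherapy reference. Output was back-transformed GMR with 90% CI.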"}, "patients with HFrEF": {"test_system": "patients with HFrEF", "conditions": "cited from earlier work"}, "healthy subjects": {"test_system": "healthy subjects", "conditions": "40 mg and 80 mg doses; cited from earlier work"}, "[4]": {"test_system": "patients with mild-to-moderate hypertension", "assay": "Safety assessments", "format": "in vivo, human", "conditions": "for safety and tolerability: single-dose sildenafil 50 mg, sacubitril/valsartan 400 mg q.d., coadministration", "outline": "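Adverse events were recorded across three sequential periods in male hypertensive patients: single oral sildenafil 50 mg (Day 1), sacubitril/valsartan 400 mg q.d. (Days 3–7), and both together (Day 8). Events were graded by intensity and by suspected relation to study drug. They were summarised by treatment and visit/time, as number and percentage of subjects by body system and treatment.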"}, "[5]": {"conditions": "cited from earlier work", "remark": "listed apart in the source"}, "[6]": {"conditions": "sacubitril/valsartan and warfarin coadministered; cited from earlier work"}, "[7]": {"conditions": "200 mg twice daily or 400 mg q.d., healthy individuals; cited from earlier work"}, "[8]": {"conditions": "plasma, Sacubitril/valsartan + Sildenafil (Day 8)"}, "[9]": {"conditions": "plasma, Sildenafil alone (50 mg single dose, Day 1)"}, "[10]": {"conditions": "plasma, Sildenafil alone (Day 1)"}, "[11]": {"conditions": "coadministration of sacubitril/valsartan and sildenafil vs. sacubitril/valsartan alone"}, "[12]": {"conditions": "400 mg, Sacubitril/valsartan alone (Day 7)"}, "[13]": {"conditions": "Sacubitril/valsartan + Sildenafil (Day 8)"}},
  "data": [
    {"molecule": "CCCc1nn(C)c2c(=O)[nH]c(-c3cc(S(=O)(=O)N4CCNCC4)ccc3OCC)nc12", "note": "[N‐desmethyl‐sildenafil]", "values": [
      {"measurement": "decrease in Cmax", "setting": "[1]; coadministration of sildenafil and sacubitril/valsartan vs. sildenafil alone", "result": 14, "unit": "%"},
      {"measurement": "AUCinf, Intrasubject CV", "setting": "[1]", "result": 15.9, "unit": "%"},
      {"measurement": "AUClast, Intrasubject CV", "setting": "[1]", "result": 16.4, "unit": "%"},
      {"measurement": "Cmax, Intrasubject CV", "setting": "[1]", "result": 26.7, "unit": "%"},
      {"measurement": "AUCinf, Adjusted geometric mean", "setting": "[1]; [8]", "result": 305, "unit": "ng·h/mL"},
      {"measurement": "AUClast, Adjusted geometric mean", "setting": "[1]; [8]", "result": 278, "unit": "ng·h/mL"},
      {"measurement": "AUClast, Mean ± SD", "setting": "[1]; [8]", "result": "305 ± 133", "unit": "ng·h/mL"},
      {"measurement": "Cmax, Adjusted geometric mean", "setting": "[1]; [8]", "result": 75.9, "unit": "ng/mL"},
      {"measurement": "Cmax, Mean ± SD", "setting": "[1]; [8]", "result": "84.6 ± 39.3", "unit": "ng/mL"},
      {"measurement": "AUCinf, Mean ± SD", "setting": "[1]; [9]", "result": "359 ± 157", "unit": "ng·h/mL"},
      {"measurement": "Cmax, Mean ± SD", "setting": "[1]; [9]", "result": "95.1 ± 32.5", "unit": "ng/mL"},
      {"measurement": "AUCinf, Adjusted geometric mean", "setting": "[1]; [10]", "result": 327, "unit": "ng·h/mL"},
      {"measurement": "AUClast, Adjusted geometric mean", "setting": "[1]; [10]", "result": 297, "unit": "ng·h/mL"},
      {"measurement": "AUClast, Mean ± SD", "setting": "[1]; [10]", "result": "331 ± 152", "unit": "ng·h/mL"},
      {"measurement": "Cmax, Adjusted geometric mean", "setting": "[1]; [10]", "result": 88.4, "unit": "ng/mL"},
      {"measurement": "terminal half-life (T1/2)", "setting": "[1]; plasma, sildenafil administered alone", "result": "5.3 ± 1.6", "unit": "h"},
      {"measurement": "terminal half-life (T1/2)", "setting": "[1]; plasma, sildenafil coadministered with sacubitril/valsartan", "result": "6.2 ± 1.9", "unit": "h"},
      {"measurement": "Tmax (median time to reach maximum concentration)", "setting": "[1]; plasma", "result": 1, "unit": "h"},
      {"measurement": "share of sildenafil's pharmacological effects accounted for", "setting": "[2]", "result": 20, "unit": "%"},
      {"measurement": "plasma concentration relative to parent compound", "setting": "[2]; relative to sildenafil", "result": "~40", "unit": "%"},
      {"measurement": "potency relative to parent compound", "setting": "[2]; relative to sildenafil", "result": "~50", "unit": "%"}
    ]},
    {"molecule": "CCOC(=O)[C@H](C)C[C@@H](Cc1ccc(-c2ccccc2)cc1)NC(=O)CCC(=O)O", "note": "[Sacubitril]", "values": [
      {"measurement": "decrease in Cmax", "setting": "[3]; [11]", "result": 10, "unit": "%"},
      {"measurement": "AUCtau,ss, Intrasubject CV", "setting": "[3]", "result": 12.2, "unit": "%"},
      {"measurement": "Cmax,ss, Intrasubject CV", "setting": "[3]", "result": 45.3, "unit": "%"},
      {"measurement": "AUC", "setting": "[3]; 400 mg", "result": "3400 ± 1000", "unit": "ng·h/mL"},
      {"measurement": "Cmax", "setting": "[3]; [12]", "result": "2470 ± 865", "unit": "ng/mL"},
      {"measurement": "Cmax", "setting": "[3]; [13]", "result": "2310 ± 1020", "unit": "ng/mL"},
      {"measurement": "Tmax (time of peak concentrations)", "setting": "[3]", "result": 0.5, "unit": "h"}
    ]},
    {"molecule": "C[C@H](C[C@@H](Cc1ccc(-c2ccccc2)cc1)NC(=O)CCC(=O)O)C(=O)O", "note": "[Sacubitrilat]", "values": [
      {"measurement": "AUCtau,ss, Intrasubject CV", "setting": "[3]", "result": 3.75, "unit": "%"},
      {"measurement": "Cmax,ss, Intrasubject CV", "setting": "[3]", "result": 13, "unit": "%"},
      {"measurement": "AUC", "setting": "[3]; 400 mg", "result": "143000 ± 26300", "unit": "ng·h/mL"},
      {"measurement": "Cmax", "setting": "[3]; [12]", "result": "14900 ± 2250", "unit": "ng/mL"},
      {"measurement": "Cmax", "setting": "[3]; [13]", "result": "14000 ± 2420", "unit": "ng/mL"},
      {"measurement": "Tmax (time of peak concentrations)", "setting": "[3]", "result": 2.0, "unit": "h"}
    ]},
    {"molecule": "CCCc1nn(C)c2c(=O)[nH]c(-c3cc(S(=O)(=O)N4CCN(C)CC4)ccc3OCC)nc12", "note": "[Sildenafil]", "values": [
      {"measurement": "cardiac output", "setting": "patients with HFrEF; 50 mg sildenafil, patients with HFrEF", "result": "increased"},
      {"measurement": "safety and tolerability", "setting": "patients with HFrEF; sildenafil administered to patients with HFrEF", "result": "safe and well tolerated"},
      {"measurement": "duration of BP-lowering effect postdosing", "setting": "healthy subjects", "result": 5, "unit": "h"},
      {"measurement": "AUCinf, Intrasubject CV", "setting": "[1]", "result": 23.4, "unit": "%"},
      {"measurement": "AUClast, Intrasubject CV", "setting": "[1]", "result": 23.4, "unit": "%"},
      {"measurement": "Cmax, Intrasubject CV", "setting": "[1]", "result": 35.5, "unit": "%"},
      {"measurement": "half-life", "setting": "[1]; male, human, plasma, oral, 50 mg", "result": "3.7 ± 1", "unit": "h"},
      {"measurement": "AUC(0-t)", "setting": "[1]; male, human, plasma, oral, 50 mg, Mean ± SD, plasma, Sildenafil alone (Day 1)", "result": "587 ± 270", "unit": "ng·h/mL"},
      {"measurement": "AUC(0-t)", "setting": "[1]; male, human, plasma, oral, Mean ± SD, plasma, Sacubitril/valsartan + Sildenafil (Day 8)", "result": "612 ± 297", "unit": "ng·h/mL"},
      {"measurement": "Cmax", "setting": "[1]; male, human, plasma, oral, Cmax, Mean ± SD, plasma, Sacubitril/valsartan + Sildenafil (Day 8)", "result": "189 ± 99.6", "unit": "ng/mL"},
      {"measurement": "Tmax (median time to reach maximum concentration)", "setting": "[1]; plasma", "result": 0.5, "unit": "h"},
      {"measurement": "suspected treatment-related AEs of moderate intensity", "setting": "[4]; per study period", "result": 1, "unit": "AE"},
      {"measurement": "safety and tolerability", "setting": "[4]", "result": "generally safe and well‐tolerated"}
    ]},
    {"molecule": "CCCCC(=O)N(Cc1ccc(-c2ccccc2-c2nnn[nH]2)cc1)[C@H](C(=O)O)C(C)C", "note": "[Valsartan]", "values": [
      {"measurement": "decrease in AUC", "setting": "[3]; [11]", "result": 29, "unit": "%"},
      {"measurement": "decrease in Cmax", "setting": "[3]; [11]", "result": 39, "unit": "%"},
      {"measurement": "AUCtau,ss, Intrasubject CV", "setting": "[3]", "result": 28, "unit": "%"},
      {"measurement": "Cmax,ss, Intrasubject CV", "setting": "[3]", "result": 32.6, "unit": "%"},
      {"measurement": "AUC", "setting": "[3]; 400 mg", "result": "33000 ± 12400", "unit": "ng·h/mL"},
      {"measurement": "Cmax", "setting": "[3]; [12]", "result": "5300 ± 1750", "unit": "ng/mL"},
      {"measurement": "Cmax", "setting": "[3]; [13]", "result": "3350 ± 1480", "unit": "ng/mL"},
      {"measurement": "Tmax (time of peak concentrations)", "setting": "[3]", "result": 2.0, "unit": "h"},
      {"measurement": "intersubject variability in pharmacokinetic parameters", "setting": "[5]", "result": 44, "unit": "%"}
    ]},
    {"molecule": "Sacubitril/valsartan", "values": [
      {"measurement": "impact on the pharmacokinetics of the CYP2C9 substrate warfarin", "setting": "[6]", "result": "no impact"},
      {"measurement": "safety and tolerability", "setting": "[4]", "result": "generally safe and well‐tolerated"},
      {"measurement": "time to achieve steady-state levels", "setting": "[7]", "result": 3, "unit": "days"}
    ]}
  ]
}
